Test results from ChEMBL document CHEMBL4619820, “Development of Novel AKR1C3 Inhibitors as New Potential Treatment for Castration-Resistant Prostate Cancer” (J Med Chem, 2020).
Residue numbers refer to the chain shown, from its start. Activity calls are given as the source filed them. The calls are words filed in the database; no cut-off is given here.

Key:
[1] = target: T1, Androgen receptor (Homo sapiens) (UniProt P10275); assay: Agonistic activity at AR in human 22Rv1 cells assessed as effect on cell number at 1 nM by CCK8 assay; assay type: cell-based; conditions: CWR22R
T1 sequence (whole entry): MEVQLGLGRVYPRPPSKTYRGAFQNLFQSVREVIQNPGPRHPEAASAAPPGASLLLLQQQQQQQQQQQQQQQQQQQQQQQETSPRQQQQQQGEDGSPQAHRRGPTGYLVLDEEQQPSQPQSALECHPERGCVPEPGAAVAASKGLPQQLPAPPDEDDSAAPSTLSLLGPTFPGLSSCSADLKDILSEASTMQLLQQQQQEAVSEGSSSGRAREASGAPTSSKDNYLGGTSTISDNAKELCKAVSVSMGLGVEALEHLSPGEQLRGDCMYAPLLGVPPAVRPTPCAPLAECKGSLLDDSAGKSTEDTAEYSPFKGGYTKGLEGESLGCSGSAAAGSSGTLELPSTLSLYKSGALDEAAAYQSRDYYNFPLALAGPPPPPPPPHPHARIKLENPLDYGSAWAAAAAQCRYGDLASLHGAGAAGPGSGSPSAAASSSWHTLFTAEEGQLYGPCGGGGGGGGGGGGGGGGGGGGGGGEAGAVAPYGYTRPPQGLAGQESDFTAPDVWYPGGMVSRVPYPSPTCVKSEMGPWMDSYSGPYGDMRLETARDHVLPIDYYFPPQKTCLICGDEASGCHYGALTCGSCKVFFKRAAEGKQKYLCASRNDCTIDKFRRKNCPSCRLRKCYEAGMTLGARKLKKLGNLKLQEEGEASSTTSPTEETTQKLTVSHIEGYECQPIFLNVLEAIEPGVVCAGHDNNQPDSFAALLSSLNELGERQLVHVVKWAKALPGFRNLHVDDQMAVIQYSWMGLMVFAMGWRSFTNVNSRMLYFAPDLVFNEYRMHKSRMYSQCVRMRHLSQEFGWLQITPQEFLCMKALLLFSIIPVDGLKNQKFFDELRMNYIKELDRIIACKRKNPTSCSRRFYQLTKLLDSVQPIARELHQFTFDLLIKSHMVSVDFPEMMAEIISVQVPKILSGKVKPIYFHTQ

[2] = target: T2, Aldo-keto reductase family 1 member C3 (Homo sapiens, UniProt P42330); assay: Inhibition of recombinant AKR1C3 (unknown origin) assessed as reduction in S-tetralol-induced dehydrogenase activity by measuring NADPH level
T2 sequence (P42330 whole entry): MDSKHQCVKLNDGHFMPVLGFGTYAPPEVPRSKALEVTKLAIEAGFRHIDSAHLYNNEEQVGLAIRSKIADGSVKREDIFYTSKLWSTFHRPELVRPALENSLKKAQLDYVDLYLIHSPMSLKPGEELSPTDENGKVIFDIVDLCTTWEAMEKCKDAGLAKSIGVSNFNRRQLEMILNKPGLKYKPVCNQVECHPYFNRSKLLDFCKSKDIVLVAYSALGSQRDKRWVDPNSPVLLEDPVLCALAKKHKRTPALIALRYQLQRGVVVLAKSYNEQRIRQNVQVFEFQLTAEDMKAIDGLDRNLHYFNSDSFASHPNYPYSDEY

Homo sapiens [3] = species: Homo sapiens; assay: Ratio of IC50 for inhibition of recombinant AKR1C2 (unknown origin) inhibition of recombinant AKR1C3 (unknown origin)
Homo sapiens [4] = species: Homo sapiens; assay: Ratio of IC50 for inhibition of recombinant AKR1C4 (unknown origin) inhibition of recombinant AKR1C3 (unknown origin)
Homo sapiens [5] = species: Homo sapiens; assay: Ratio of IC50 for inhibition of CBR1 (unknown origin) inhibition of recombinant AKR1C3 (unknown origin)
[6] = target: T3, Carbonyl reductase [NADPH] 1 (Homo sapiens, UniProt P16152); assay: Inhibition of CBR1 (unknown origin)
T3 sequence (P16152 whole entry): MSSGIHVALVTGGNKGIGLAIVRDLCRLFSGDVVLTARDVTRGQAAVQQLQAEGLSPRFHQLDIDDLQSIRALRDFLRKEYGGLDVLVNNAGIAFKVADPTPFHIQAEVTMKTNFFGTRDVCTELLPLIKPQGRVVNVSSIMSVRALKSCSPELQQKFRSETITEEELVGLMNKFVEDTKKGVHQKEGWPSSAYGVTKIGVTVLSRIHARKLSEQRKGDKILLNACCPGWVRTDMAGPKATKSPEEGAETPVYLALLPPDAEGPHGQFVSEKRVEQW

[7] = target: T4, Aldo-keto reductase family 1 member C4 (Homo sapiens, UniProt P17516); assay: Inhibition of recombinant AKR1C4 (unknown origin) assessed as reduction in S-tetralol-induced dehydrogenase activity by measuring NADPH level
T4 sequence (P17516 whole entry): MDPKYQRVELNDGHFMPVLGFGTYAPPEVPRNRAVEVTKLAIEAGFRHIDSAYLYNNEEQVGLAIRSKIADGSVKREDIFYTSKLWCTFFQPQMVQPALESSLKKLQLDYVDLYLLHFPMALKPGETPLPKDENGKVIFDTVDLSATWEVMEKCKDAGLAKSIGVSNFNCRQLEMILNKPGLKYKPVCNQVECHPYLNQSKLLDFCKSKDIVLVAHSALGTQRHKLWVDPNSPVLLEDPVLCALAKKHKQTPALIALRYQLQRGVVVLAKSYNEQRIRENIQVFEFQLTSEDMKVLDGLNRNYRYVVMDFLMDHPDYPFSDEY

Homo sapiens [8] = species: Homo sapiens; assay: Ratio of IC50 for inhibition of recombinant AKR1C1 (unknown origin) inhibition of recombinant AKR1C3 (unknown origin)
[9] = target: T5, Aldo-keto reductase family 1 member C2 (Homo sapiens, UniProt P52895); assay: Inhibition of recombinant AKR1C2 (unknown origin) assessed as reduction in S-tetralol-induced dehydrogenase activity by measuring NADPH level
T5 sequence (P52895 whole entry): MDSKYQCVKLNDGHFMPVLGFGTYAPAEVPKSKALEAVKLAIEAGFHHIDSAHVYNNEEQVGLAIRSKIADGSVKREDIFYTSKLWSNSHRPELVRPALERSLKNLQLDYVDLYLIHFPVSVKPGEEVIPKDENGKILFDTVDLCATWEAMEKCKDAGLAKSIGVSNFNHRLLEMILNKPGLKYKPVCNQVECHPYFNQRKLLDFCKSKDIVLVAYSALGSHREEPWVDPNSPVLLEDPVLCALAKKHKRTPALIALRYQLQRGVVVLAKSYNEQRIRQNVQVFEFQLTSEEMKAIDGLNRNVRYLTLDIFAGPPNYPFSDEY

[10] = target: T6, Aldo-keto reductase family 1 member C1 (Homo sapiens, UniProt Q04828); assay: Inhibition of recombinant AKR1C1 (unknown origin) assessed as reduction in S-tetralol-induced dehydrogenase activity by measuring NADPH level
T6 sequence (Q04828 whole entry): T5 sequence (P52895 whole entry) with V38T, H47R, V54L, S87C, M151V, H170R, L172Q

PC-3 [11] = conditions: Homo sapiens, at 10 µM
CWR22R [12] = assay: Induction of ROS generation in human 22Rv1 cells at 10 uM by DCFH-DA dye based flow cytometric analysis; assay type: functional, cell-based
Summary of the method: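 22Rv1 cells exposed 3 h to 10 μM inhibitor and/or abiraterone, or 50 μM enzalutamide; intracellular ROS by flow cytometry as DCF-positive cells, percent of vehicle control.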

CWR22R [13] = assay: Inhibition of PSA mRNA expression in human 22Rv1 cells at 10 uM pre-incubated for 2 hrs before pregnenolone stimulation for 24 hrs by RT-qPCR analysis; assay type: functional, cell-based
Summary of the method: (§1)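 22Rv1 cells pretreated 2 h with test agents, then stimulated 24 h with 20 nM pregnenolone; AR, TMPRSS2 and PSA mRNA measured by RT-qPCR, given as ratio to pregnenolone-free control.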

CWR22R [14] = assay: Inhibition of pregnenolone-induced cell proliferation of human 22Rv1 cells at 10 uM pre-incubated for 2 hrs before pregnenolone stimulation for 72 hrs by alamar blue assay; assay type: functional, cell-based
Summary of the method: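 22Rv1 cells (AKR1C3- and AR-expressing) pretreated 2 h with agents, then cultured 72 h with 20 nM pregnenolone; viable cell number given as percent of pregnenolone-free control.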

CWR22R [15] = assay: Inhibition of TMPRSS2 mRNA expression in human 22Rv1 cells at 10 uM pre-incubated for 2 hrs before pregnenolone stimulation for 24 hrs by RT-qPCR analysis; assay type: functional, cell-based; summary of the method: as §1
CWR22R [16] = assay: Induction of apoptosis in human 22Rv1 cells pre-incubated for 2 hrs before addition of pregnenolone for 24 hrs; assay type: functional, cell-based
CWR22R [17] = assay: Inhibition of AR mRNA expression in human 22Rv1 cells at 10 uM pre-incubated for 2 hrs before pregnenolone stimulation for 24 hrs by RT-qPCR analysis; assay type: functional, cell-based; summary of the method: as §1
PC-3 [18] = assay: Inhibition of cell proliferation of human PC3 cells over-expressing AKR1C3 at 1 uM incubated for 72 hrs by alamar blue assay; assay type: functional, cell-based

CCc1ccccc1NC(=O)c1cc2cccc(O)c2oc1=N
Activity [1]: inactive | IC50 [2]: 21 nM

N=c1oc2c(O)cccc2cc1C(=O)Nc1ccccc1F
Activity [1]: inactive | IC50 [2]: 64 nM

N=c1oc2c(O)cccc2cc1C(=O)Nc1ccc(Cl)cc1
Activity [1]: inactive | IC50 [2]: 52 nM

N=c1oc2c(O)cccc2cc1C(=O)Nc1ccccc1C(F)(F)F
Ratio IC50 (Homo sapiens [3]): > 500 | IC50 [2]: 20 nM | Ratio IC50 (Homo sapiens [4]): > 500 | Ratio IC50 (Homo sapiens [5]): 4 | IC50 [6]: 75 nM | IC50 [7]: > 10 µM | Ratio IC50 (Homo sapiens [8]): > 500 | IC50 [9]: > 10 µM | IC50 [10]: > 10 µM

N=c1oc2c(O)cccc2cc1C(=O)Nc1cccc(C(F)(F)F)c1
IC50 [2]: 50 nM

N=c1oc2c(O)cccc2cc1C(=O)Nc1cccc(Cl)c1
Activity [1]: inactive | Ratio IC50 (Homo sapiens [3]): > 220 | IC50 [2]: 46 nM | Ratio IC50 (Homo sapiens [4]): > 220 | Ratio IC50 (Homo sapiens [5]): 3 | IC50 [6]: 120 nM | IC50 [7]: > 10 µM | Ratio IC50 (Homo sapiens [8]): > 220 | IC50 [9]: > 10 µM | IC50 [10]: > 10 µM

N#CC(=C(/N)Sc1ccccc1N)/C(C#N)=C(\N)Sc1ccccc1N
inhibition (PC-3 [11]): inactive

C[C@]12CC[C@H](O)CC1=CC[C@@H]1[C@@H]2CC[C@]2(C)C(c3cccnc3)=CC[C@@H]12
Activity (CWR22R [12]): Active | inhibition (CWR22R [13]): Active | inhibition (CWR22R [14]): Active | inhibition (CWR22R [15]): Active | Activity (CWR22R [16]): Active | inhibition (CWR22R [17]): Active

CC(C)C(=O)Nc1ccc([N+](=O)[O-])c(C(F)(F)F)c1
inhibition (CWR22R [13]): Active | inhibition (CWR22R [14]): Active | inhibition (CWR22R [15]): Active | inhibition (CWR22R [17]): Active

N=c1oc2c(O)cccc2cc1C(=O)Nc1ccccc1
Activity [1]: inactive | IC50 [2]: 36 nM

Cc1ccccc1NC(=O)c1cc2cccc(O)c2oc1=N
IC50 [2]: 52 nM

COC[C@H]1OC(=O)c2coc3c2[C@@]1(C)C1=C(C3=O)[C@@H]2CCC(=O)[C@@]2(C)C[C@H]1OC(C)=O
inhibition (PC-3 [18]): Active

CC(C)c1ccccc1NC(=O)c1cc2cccc(O)c2oc1=N
IC50 [2]: 30 nM

N=c1oc2cccc(O)c2cc1C(=O)Nc1ccc(F)cc1
IC50 [2]: 370 nM

N=c1oc2c(O)cccc2cc1C(=O)Nc1ccc(C(F)(F)F)cc1C(F)(F)F
IC50 [2]: 58 nM

CCc1ccc(NC(=O)c2cc3cccc(O)c3oc2=N)cc1
Activity [1]: inactive | IC50 [2]: 45 nM

N=c1oc2c(O)cccc2cc1C(=O)Nc1cccc(F)c1
Activity [1]: inactive | Ratio IC50 (Homo sapiens [3]): > 340 | IC50 [2]: 29 nM | Ratio IC50 (Homo sapiens [4]): > 340 | Ratio IC50 (Homo sapiens [5]): 13 | IC50 [6]: 370 nM | IC50 [7]: > 10 µM | Ratio IC50 (Homo sapiens [8]): > 340 | IC50 [9]: > 10 µM | IC50 [10]: > 10 µM

N=c1oc2ccc(O)cc2cc1C(=O)Nc1ccc(F)cc1
IC50 [2]: > 10000 nM

COc1cccc2cc(C(=O)Nc3ccc(F)cc3)c(=N)oc12
IC50 [2]: > 10000 nM

N=c1oc2c(O)cccc2cc1C(=O)Nc1ccccc1Cl
Activity [1]: inactive | Ratio IC50 (Homo sapiens [3]): > 180 | IC50 [2]: 56 nM | Ratio IC50 (Homo sapiens [4]): > 180 | Ratio IC50 (Homo sapiens [5]): 0.6 | IC50 [6]: 34 nM | IC50 [7]: > 10 µM | Ratio IC50 (Homo sapiens [8]): > 180 | IC50 [9]: > 10 µM | IC50 [10]: > 10 µM

N=c1oc2cc(O)ccc2cc1C(=O)Nc1ccc(F)cc1
IC50 [2]: > 10000 nM

CC(C)c1cccc(NC(=O)c2cc3cccc(O)c3oc2=N)c1
IC50 [2]: 47 nM

N=c1oc2c(O)cccc2cc1C(=O)Nc1ccc(C(F)(F)F)cc1
IC50 [2]: 24 nM

N=c1oc2c(O)cccc2cc1C(=O)Nc1cc(F)c(F)c(F)c1
Activity [1]: inactive | IC50 [2]: 47 nM

N=c1oc2c(O)cccc2cc1C(=O)Nc1cccc(O)c1
Activity [1]: inactive | IC50 [2]: 60 nM

N=c1oc2c(O)cccc2cc1C(=O)Nc1ccc(O)cc1
Activity [1]: inactive | IC50 [2]: > 10000 nM

Cc1cccc(NC(=O)c2cc3cccc(O)c3oc2=N)c1
IC50 [2]: 55 nM

N=c1oc2c(O)cccc2cc1C(=O)Nc1ccccc1O
Activity [1]: inactive | IC50 [2]: > 10000 nM

N=c1oc2c(O)cccc2cc1C(=O)Nc1ccc(F)c(F)c1
Activity [1]: inactive | IC50 [2]: 220 nM
